Assay results published in ChEMBL document CHEMBL1126715, “Synthesis and tissue distribution of (m-[125I]iodobenzyl)trozamicol ([125I]MIBT): potential radioligand for mapping central cholinergic innervation” (J Med Chem, 1993).

Assays:
[1] = organism: Rattus norvegicus; assay: Tissue distribution in rat heart after 5 minutes (n=3); format: ADME, organism-based; details: in vivo
How it was run: (§1)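 Male Wistar rats (200-350 g) under ether anesthesia; radiotracer (3-5 μCi in 0.1 mL 50% aqueous ethanol) given iv. At 5, 30, 60 and 180 min, blood was drawn by cardiac puncture and animals were killed by cardiectomy. Organs were weighed and γ-counted against a 1:100 dilution of the injected dose. Results are given as % injected dose/g tissue; ratios are taken between tissue levels.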

[2] = organism: Rattus norvegicus; assay: Tissue distribution in rat thyroid after 60 minutes (n=3); format: ADME, organism-based, Thyroid gland; details: in vivo, 1 h; how it was run: as §1
[3] = organism: Rattus norvegicus; assay: Tissue distribution in rat gonads after 30 minutes (n=3); format: ADME, organism-based, Gonad; details: in vivo, 0.5 h; how it was run: as §1
[4] = organism: Rattus norvegicus; assay: Ratio of tissue distribution between rat brain and blood after 60 min; format: ADME, organism-based; details: 1 h; how it was run: as §1
[5] = organism: Rattus norvegicus; assay: Tissue distribution in rat lung after 30 minutes (n=3); format: ADME, organism-based; details: in vivo, 0.5 h; how it was run: as §1
[6] = organism: Rattus norvegicus; assay: Tissue distribution in rrat heart after 60 minutes (n=3); format: ADME, organism-based; details: in vivo, 1 h; how it was run: as §1
[7] = organism: Rattus norvegicus; assay: Tissue distribution in rat spleen after 5 minutes (n=3); format: ADME, organism-based; details: in vivo
How it was run: (§2)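 Male Wistar rats (200-350 g) under ether, iv [125I]tracer (3-5 μCi in 0.1 mL 50% aqueous EtOH). At 5, 30, 60 or 180 min, blood taken by cardiac puncture and the rat killed by cardiectomy. Organs weighed and γ-counted against 1:100 dilutions of the injected dose; results in % injected dose/g, with range.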

[8] = organism: Rattus norvegicus; assay: Effect of vesamicol on the accumulation in rat spleen in group 2 (n=3); format: ADME, organism-based; details: in vivo
How it was run: (§3)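 Male Wistar rats (n = 4/group) given iv vehicle (100 μL 50% aqueous EtOH) or dl-vesamicol (1.01 μmol/kg); 15 min later iv radiotracer (2.0 μCi in 100 μL 50% aqueous EtOH); killed 30 min post-tracer. Blood by cardiac puncture, organs weighed and γ-counted vs 1:100 injected-dose dilution; % dose/g tissue (range); tissue/blood ratios.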

[9] = organism: Rattus norvegicus; assay: Effect of vesamicol on the accumulation in rat blood in group 2 (n=3); format: ADME, organism-based; details: in vivo; how it was run: as §3
[10] = organism: Rattus norvegicus; assay: Tissue distribution in rat gonads after 5 minutes (n=3); format: ADME, organism-based, Gonad; details: in vivo; how it was run: as §1
[11] = Ratio of effect of vesamicol on the accumulation between rat heart and blood in group 2; format: ADME, organism-based; how it was run: as §3
[12] = organism: Rattus norvegicus; assay: Ratio of tissue distribution between rat heart and blood after 30 min; format: ADME, organism-based; details: other tissue, 0.5 h; how it was run: as §1
[13] = organism: Rattus norvegicus; assay: Tissue distribution in rat muscle after 60 minutes (n=3); format: ADME, organism-based; details: in vivo, 1 h; how it was run: as §2
[14] = organism: Rattus norvegicus; assay: Tissue distribution in rat heart after 180 minutes (n=3); format: ADME, organism-based; details: in vivo, 3 h; how it was run: as §1
[15] = organism: Rattus norvegicus; assay: Ratio of tissue distribution between rat brain and blood after 5 min; format: ADME, organism-based; details: brain, 5 min
How it was run: (§4)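 Male Wistar rats (200-350 g) under ether anesthesia, iv radiotracer (3-5 μCi in 0.1 mL 50% aqueous ethanol). At 5, 30, 60, 180 min blood taken by cardiac puncture, animal killed by cardiectomy; organs weighed, γ-counted against 1:100 injected-dose dilution; % injected dose/g tissue; brain/blood ratio.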

[16] = organism: Rattus norvegicus; assay: Tissue distribution in rat brain after 30 minutes (n=3); format: ADME, organism-based; details: in vivo, 0.5 h; how it was run: as §1
[17] = organism: Rattus norvegicus; assay: Tissue distribution in rat blood after 60 minutes (n=3); format: ADME, organism-based; details: in vivo, 1 h; how it was run: as §2
[18] = organism: Rattus norvegicus; assay: Tissue distribution in rat lung after 5 minutes (n=3); format: ADME, organism-based; details: in vivo; how it was run: as §1
[19] = organism: Rattus norvegicus; assay: Effect of vesamicol on the accumulation in rat heart in group 2 (n=3); format: ADME, organism-based; details: in vivo; how it was run: as §3
[20] = organism: Rattus norvegicus; assay: Tissue distribution in rat liver after 180 minutes (n=3); format: ADME, organism-based; details: in vivo, 3 h; how it was run: as §2
[21] = organism: Rattus norvegicus; assay: Tissue distribution in rat heart after 30 minutes (n=3); format: ADME, organism-based; details: in vivo, 0.5 h; how it was run: as §2
[22] = organism: Rattus norvegicus; assay: Ratio of tissue distribution between rat brain and blood after 180 min; format: ADME, organism-based; details: 3 h; how it was run: as §4
[23] = organism: Rattus norvegicus; assay: Tissue distribution in rat blood after 5 minutes (n=3); format: ADME, organism-based; details: in vivo; how it was run: as §1
[24] = organism: Rattus norvegicus; assay: Effect of vesamicol on the accumulation in rat kidney in group 1 (n=3); format: ADME, organism-based; details: in vivo
[25] = organism: Rattus norvegicus; assay: Effect of vesamicol on the accumulation in rat liver in group 1 ([…]); format: ADME, organism-based; details: in vivo; how it was run: as §3
[26] = organism: Rattus norvegicus; assay: Ratio of tissue distribution between rat brain and blood after 30 min; format: ADME, organism-based; details: 0.5 h; how it was run: as §4
[27] = Ratio of tissue distribution between rat heart and blood after 180 min; format: ADME, organism-based; how it was run: as §1
[28] = organism: Rattus norvegicus; assay: Tissue distribution in rat liver after 5 minutes (n=3); format: ADME, organism-based; details: in vivo; how it was run: as §2
[29] = organism: Rattus norvegicus; assay: Tissue distribution in rat thyroid after 5 minutes (n=3); format: ADME, organism-based, Thyroid gland; details: in vivo; how it was run: as §2
[30] = organism: Rattus norvegicus; assay: Tissue distribution in rat kidney after 60 minutes (n=3); format: ADME, organism-based; details: in vivo, 1 h; how it was run: as §1
[31] = organism: Rattus norvegicus; assay: Tissue distribution in rat thyroid after 30 minutes (n=3); format: ADME, organism-based, Thyroid gland; details: in vivo, 0.5 h; how it was run: as §1
[32] = organism: Rattus norvegicus; assay: Tissue distribution in rat muscle after 5 minutes (n=3); format: ADME, organism-based; details: in vivo; how it was run: as §1
[33] = Ratio of effect of vesamicol on the accumulation between rat brain and blood in group 1; format: ADME, organism-based; how it was run: as §3
[34] = organism: Rattus norvegicus; assay: Effect of vesamicol on the accumulation in rat thyroid in group 1 (n=3); format: ADME, organism-based, Thyroid gland; details: in vivo; how it was run: as §3
[35] = organism: Rattus norvegicus; assay: Tissue distribution in rat kidney after 5 minutes (n=3); format: ADME, organism-based; details: in vivo; how it was run: as §1
[36] = organism: Rattus norvegicus; assay: Effect of vesamicol on the accumulation in rat blood in group 1 (n=3); format: ADME, organism-based; details: in vivo

**Q.** For `O[C@@H]1CCN(Cc2cccc([125I])c2)C[C@H]1N1CCC(c2ccccc2)CC1` (stereo in doubt; (-)), which Dose/g [1] is on record?
**A.** 1.32%

**Q.** What about the Dose/g [2] of the same molecule?
**A.** 5.87%

**Q.** What about the Dose/g [3] of the same molecule?
**A.** 0.23%

**Q.** And the Ratio [4]?
**A.** 8.51

**Q.** And the Dose/g [5]?
**A.** 3.21%

**Q.** What about the Dose/g [6] of the same molecule?
**A.** 0.58%

**Q.** What about the Dose/g [7] of the same molecule?
**A.** 1.04%

**Q.** What about the Dose/g [8] of the same molecule?
**A.** 0.8%

**Q.** And the Dose/g [9]?
**A.** 0.12%

**Q.** What about the Dose/g [10] of the same molecule?
**A.** 0.19%

**Q.** What about the Kp [11] of the same molecule?
**A.** 2.4

**Q.** What about the Ratio [12] of the same molecule?
**A.** 6.87

**Q.** And the Dose/g [13]?
**A.** 0.28%

**Q.** And the Dose/g [14]?
**A.** 0.5%

**Q.** What about the Ratio [15] of the same molecule?
**A.** 4.27

**Q.** And the Dose/g [16]?
**A.** 0.99%

**Q.** What about the Dose/g [17] of the same molecule?
**A.** 0.1%

**Q.** And the Dose/g [18]?
**A.** 5.9%

**Q.** What about the Dose/g [19] of the same molecule?
**A.** 0.3%

**Q.** And the Dose/g [20]?
**A.** 2.23%

**Q.** And the Dose/g [21]?
**A.** 0.75%

**Q.** And the Ratio [22]?
**A.** 9.87

**Q.** What about the Dose/g [23] of the same molecule?
**A.** 0.22%

**Q.** What about the Dose/g [24] of the same molecule?
**A.** 2.45%

**Q.** What about the Dose/g [25] of the same molecule?
**A.** 1.91%

**Q.** And the Ratio [26]?
**A.** 9.06

**Q.** And the Kp at 3 h [27]?
**A.** 5.32

**Q.** What about the Dose/g [28] of the same molecule?
**A.** 2.07%

**Q.** What about the Dose/g [29] of the same molecule?
**A.** 2.67%

**Q.** And the Dose/g [30]?
**A.** 3.13%

**Q.** What about the Dose/g [31] of the same molecule?
**A.** 3.15%

**Q.** What about the Dose/g [32] of the same molecule?
**A.** 0.46%

**Q.** What about the Kp [33] of the same molecule?
**A.** 6.45

**Q.** What about the Dose/g [34] of the same molecule?
**A.** 2.62%

**Q.** What about the Dose/g [35] of the same molecule?
**A.** 3.71%

**Q.** And the Dose/g [36]?
**A.** 0.11%
